Among the data in ChEMBL document CHEMBL2434885, “cis-Dichloroplatinum(II) complexes tethered to dibenzo[c,h][1,6]naphthyridin-6-ones: synthesis and cytotoxicity in human cancer cell lines in vitro” (Eur J Med Chem, 2013) are IC50 values, retold here.

Assay type in all cases: functional, cell-based
For experiment [1], the system named is HT-29. Put plainly: Cytotoxicity against human HT-29 cells after 72 hrs by crystal-violet staining-based spectrophotometric analysis. The note with it: HT-29, 72 h. The essentials:
(§1)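 Subconfluent, exponentially growing, mycoplasma-free monolayers in RPMI 1640 + 10% FBS, 5% CO2. Cells treated 72 h with 0–500 µM (compounds in physiological serum, or in DMF at ≤3% final). Cells then PBS-washed, ethanol-fixed, stained with 1% crystal violet and eluted in 33% acetic acid, with A570 read. Triplicates, three independent experiments. IC50 taken from concentration–response curves as 50% growth inhibition.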

Experiment [2] deals with HCT-116. Kind of experiment: Cytotoxicity against human HCT116 cells after 72 hrs by crystal-violet staining-based spectrophotometric analysis. The conditions noted are these: HCT-116, 72 h. The gist of the method:
as §1

In experiment [3] the test system is SW480. Kind of experiment: Cytotoxicity against human SW480 cells after 72 hrs by crystal-violet staining-based spectrophotometric analysis. The conditions noted are these: SW480, 72 h. The gist of the method: as §1

On to `NCCNCCn1c(=O)c2cc([N+](=O)[O-])ccc2c2cnc3cc4c(cc3c21)OCO4`, for which the IC50 in experiment [1] was found to be 43 µM; in experiment [2], 25 µM; in experiment [3], 40.7 µM.

As for `NCCNCCCn1c(=O)c2cc([N+](=O)[O-])ccc2c2cnc3cc4c(cc3c21)OCO4`, the IC50 is 22.2 µM in experiment [1], 12.2 µM in experiment [2] and 30.1 µM in experiment [3].

Regarding `NCCNCCCCn1c(=O)c2cc([N+](=O)[O-])ccc2c2cnc3cc4c(cc3c21)OCO4`, the results for the half-maximal inhibitory concentration (IC50) in experiment [1], in experiment [2] and in experiment [3] were 41.2 µM, 30.7 µM and 43.7 µM, respectively.

For the compound `NCCNCCCCCn1c(=O)c2cc([N+](=O)[O-])ccc2c2cnc3cc4c(cc3c21)OCO4`, the IC50 came out at 47.6 µM in experiment [1], 25.2 µM in experiment [2] and 50.7 µM in experiment [3].

In the case of `NCCNCCCCCCn1c(=O)c2cc([N+](=O)[O-])ccc2c2cnc3cc4c(cc3c21)OCO4`, the concentration for half-maximal inhibition (IC50) in experiment [1] stood at 30.8 µM; in experiment [2], 15.4 µM; in experiment [3] it was 24 µM.

As usually defined, the IC50 is the midpoint of a concentration-inhibition curve. A lower IC50 goes with greater potency.
